A selection: hits, their analogues and other compounds. The true share with any hit is near 3.5%.
MrgX1 agonist: human MrgX1 receptor agonism, primary screen | Q96LB2 | MrgX1-HEK293 cells, Fluo-4 calcium fluorescence, agonist mode; hits give high values | B-score at 10 µM | actives 0.44% (n = 310,000) | AID 588627;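 active = calcium response B-score plate-corrected fluorescence ratio at least 3 library SD, with starting fluorescence B-score inside 5 SD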
Target sequence (Q96LB2 whole entry, looked up): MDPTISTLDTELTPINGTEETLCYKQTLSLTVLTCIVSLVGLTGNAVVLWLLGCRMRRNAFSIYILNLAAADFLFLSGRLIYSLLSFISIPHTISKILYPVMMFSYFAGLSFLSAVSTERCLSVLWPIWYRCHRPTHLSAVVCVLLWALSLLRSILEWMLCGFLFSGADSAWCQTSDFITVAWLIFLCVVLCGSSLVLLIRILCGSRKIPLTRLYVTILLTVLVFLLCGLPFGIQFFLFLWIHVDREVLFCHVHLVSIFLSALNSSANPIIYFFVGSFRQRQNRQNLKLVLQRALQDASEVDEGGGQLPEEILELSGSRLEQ
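times = overnight plating, then 30 min 37 °C plus 30 min room-temperature dye loading | assay system = stable human MrgX1 HEK293 cell line | input = fifteen thousand cells per well | signal = kinetic calcium dye fluorescence, Fluo-4 NW | dosing = compound delivered in addition one of three | read-out = B-scored fluorescence response ratio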
RGS4 inh: human RGS4 inhibition | P49798 | HEK293 M3R/RGS4 inducible, Fluo-4 calcium flux; hits give high values; triggered by carbachol at its EC20 | B-score at 10 µM | actives 0.45% (n = 310,000) | AID 463165;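 active = B-score, a plate-corrected calcium signal, over three deviations above library mean, with baseline fluorescence within five deviations of library mean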;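 note: RGS4 expression induced by doxycycline in cells with stable M3 receptor; B-score is computed from the integrated fluorescence ratio over baseline after carbachol; higher B-score means a larger calcium signal and so more RGS4 inhibition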
Target sequence (P49798 whole entry, looked up): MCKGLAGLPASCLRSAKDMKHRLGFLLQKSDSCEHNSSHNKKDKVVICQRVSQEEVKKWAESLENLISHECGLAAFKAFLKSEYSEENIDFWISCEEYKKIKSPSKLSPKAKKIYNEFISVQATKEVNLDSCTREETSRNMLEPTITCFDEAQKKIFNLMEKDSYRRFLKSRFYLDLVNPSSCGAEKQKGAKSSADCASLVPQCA
MrgX1 PAM: human MrgX1 positive allosteric modulation, primary screen. actives 0.63% (n = 310,000). AID 588675. B-score at 10 µM. MrgX1-HEK293, Fluo-4 calcium flux, FDSS; hits give high values;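 active = plate-corrected calcium response at least 3 library SD above typical, normal starting fluorescence, not activating the receptor alone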;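 note: compound read alongside a low EC10 to EC30 dose of BAM8-22 agonist; peak minus trough fluorescence over baseline measured at the second addition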
RGS4 pot: potentiators or activators of RGS4. B-score at 10 µM. AID 463111. HEK293 M3R/inducible RGS4, carbachol calcium flux Fluo4; hits give low values. actives 0.92% (n = 310,000);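 active = B-score of the integrated calcium signal more than 4 SD below the library mean, with starting fluorescence not abnormally high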;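 note: negative B-score means reduced calcium response which marks RGS4 activation or potentiation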
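test system = M3R-expressing HEK293 line, RGS4 induced by doxycycline | probe or stimulus = carbachol at ECmax as muscarinic agonist stimulus | timing = dye loading 30 min 37 °C, buffer rest 30 min RT | signal = calcium dye Fluo4 fluorescence | evaluation = B score from integrated fluorescence ratio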
MrgX1 antag: antagonists of human MrgX1 receptor | B-score at 10 µM | Q96LB2 | actives 1.3% (n = 310,000) | AID 588676 | MRGX1-HEK293 calcium flux, Fluo-4, BAM8-22 antagonism; hits give low values;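 active = calcium-response B-score plate-corrected more than 3 library SD below zero, starting fluorescence within 5 deviations, no agonist response on first addition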;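 note: peak minus trough fluorescence over baseline after final BAM8-22 challenge near maximal dose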
MrgX1 allo conf: confirmation of human MrgX1 receptor positive allosteric modulators | shares compounds with MrgX1 PAM | actives 13% (n = 1,200) | activation (ratio percentage), % at 10 µM | MrgX1-HEK293, Fluo-4 calcium fluorescence, FDSS;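 active = ratio at least 3 SD above the weak peptide control, stable starting fluorescence, no direct agonism earlier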;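 note: compound followed by low BAM8-22 agonist challenge near EC20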
MrgX1 antag conf: human MrgX1 receptor antagonism, re-confirmation screen; MrgX1-HEK293, BAM8-22 calcium flux, Fluo-4; hits give low values; actives 19% (n = 2,300); remaining BAM8-22 calcium response % of control (hits give low values), % at 10 µM; shares compounds with MrgX1 antag;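 active = remaining agonist calcium response no higher than 100% minus 3 SD of agonist-only control wells, with starting fluorescence near control levels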;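 note: agonist BAM8-22 given at a near maximal EC90 to ECmax level; peak minus minimum fluorescence divided by baseline after agonist addition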
HEK293 Ca flux: MrgX1 antagonist counter-screen hit in parental HEK293 cells | shares compounds with MrgX1 antag | Fluo-4 calcium fluorescence, FDSS | fluorescence ratio F(max-min)/F0 at 10 µM | actives 2% (n = 4,000);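 active = duplicate-averaged calcium fluorescence ratio at least three times the standard deviation of buffer wells, a nonspecific response in parental cells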
HEK293 Ca counter: MrgX1 allosteric activator counter-screen hit in parental HEK293 cells; actives 0.4% (n = 4,000); parental HEK293 calcium flux, Fluo-4 fluorescence ratio; hits give high values; fluorescence ratio F(max-min)/F0 at 10 µM; shares compounds with MrgX1 antag; AID 624114;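 active = calcium fluorescence ratio, averaged over duplicates, at least 3 SD of the buffer-well ratio, meaning a nonspecific response in receptor-free cells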;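 note: untransfected parental HEK293 lacking MrgX1 used as counterscreen for MrgX1 allosteric activators; fluorescence change taken during the second addition on a kinetic imager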
HEK293 Ca cntr2: MrgX1 activator counter-screen hit in parental HEK293 cells; shares compounds with MrgX1 antag; Fluo-4 calcium fluorescence (FDSS); hits give high values; fluorescence ratio F(max-min)/F0 at 10 µM; actives 8.7% (n = 4,000); AID 624115;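 active = calcium fluorescence ratio at least three times the spread of buffer wells, meaning a non-specific response in parental cells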
A number is an active result; - = inactive; . = no result given.

SMILES | MrgX1 agonist | RGS4 inh | MrgX1 PAM | RGS4 pot | MrgX1 antag | MrgX1 allo conf | HEK293 Ca flux | HEK293 Ca counter | HEK293 Ca cntr2 | others
COc1ccc(CN(C(=O)CCC(=O)Nc2cc(C)on2)C(C(=O)NC(C)(C)C)c2cccc(OC)c2OC)cc1 (stereo not given) | - | - | - | - | - | . | . | . | .
O=C(CN(C1CCCCC1)C1CCCCC1)N1CCc2ccccc2C1 | - | - | 8.79 | - | - | - | - | - | -
O=C(NNc1ncnc2ccccc12)c1cccc(Cl)c1 | - | - | - | - | - | . | . | . | .
Cc1ccc(-c2csc(NC(=O)c3cccc(C)c3)c2C(=O)O)cc1 | - | - | 6.6 | - | - | - | - | - | -
Cc1ccc(N2C(=O)C(O)(C(F)(F)F)C3=C2CC(C)(C)CC3=O)cc1C (stereo not given) | - | - | - | - | - | . | . | . | .
Cc1cc(C)c(C)c(S(=O)(=O)N2CCC(C(=O)Nc3ccc(S(=O)(=O)N4CCOCC4)cc3)CC2)c1C | - | - | - | - | - | . | . | . | .
Cc1ccc(NC(=O)Nc2ncnc3nc[nH]c23)cc1 | - | - | - | - | - | . | . | . | .
CC(=O)N(CCC1(c2ccc(C)cc2)CCOC(C(C)C)C1)Cc1ccco1 (stereo not given) | - | - | 10 | - | - | - | - | - | -
N=C1/C(=C/c2ccc(OCc3ccccc3F)cc2)C(=O)N=C2SC(CC(=O)N3CCOCC3)=NN12 | - | - | 35 | - | - | 21% | - | - | -
CC(=O)Oc1ccc(C(=O)Nc2ccccc2C(=O)Nc2cccc(C(=O)O)c2)cc1 | - | - | 10 | - | - | - | - | - | -
C#CCOCCOCCOCCNc1nc(N2CCN(C(=O)CCCCCCCCCCNC(=O)[C@H](CO)n3cc(CCCSC)nn3)CC2)nc(N2CCN(C(=O)CCCCCCCCCCNC(=O)[C@H](CCCN=C(N)N)n3cc(C[C@@H](C)CC)nn3)CC2)n1 | - | . | - | . | - | . | . | . | .
CCOC(=O)C[C@H]1c2cc(F)ccc2S(=O)(=O)N1C1CCCCC1 | - | - | - | - | -6.4 | . | - | - | - | MrgX1 antag conf=-
c1ccc(-c2csc(-c3cccnc3)n2)cc1 | - | - | 14 | - | - | - | - | - | -
Cc1sc2ncnc(SCC(=O)N3CCCC(C(F)(F)F)C3)c2c1C (stereo not given) | - | - | - | - | - | . | . | . | .
Cn1cccc2[nH]c(=O)nc1-2 | - | - | - | - | - | . | . | . | .
CCCn1c(-c2cccs2)nc2ccccc21 | - | - | - | - | - | . | . | . | .
COC(C(=O)Nc1ccc(NC(=O)C(OC)c2ccccc2)cc1)c1ccccc1 (stereo not given) | - | - | - | - | - | . | . | . | .
Cc1ccc(NC(=O)c2ccccc2O)cc1 | - | - | 11 | - | - | - | - | - | -
Cn1c(SCC(=O)N=Nc2c(O)[nH]c3ccccc23)nc2ccccc21 | - | - | - | - | - | . | . | . | .
CCNc1c(C(=O)O)ccc2c1C(=O)c1ccccc1C2=O | - | - | - | - | - | . | . | . | .
Cc1ccc([N+](=O)[O-])cc1S(=O)(=O)Nc1ccc(-c2ccc(N3CCOCC3)nn2)cc1 | - | - | 28.8 | - | - | 8.1% | - | - | -
O=C(c1ccc2nc(Cc3ccccc3F)oc2c1)N1CC[C@H](O)C1 | - | - | - | - | - | . | . | . | .
O=C1CC(N2CCN(Cc3ccccc3)CC2)C(=O)N1CCc1ccccc1 (stereo not given) | - | - | - | - | -5.4 | . | - | - | - | MrgX1 antag conf=-
CCCCn1c(N)c(N(CCOC)C(=O)C2CC(=O)N(Cc3ccc(C)cc3)C2)c(=O)[nH]c1=O (stereo not given) | - | - | - | - | - | . | . | . | .
CC(C)(C)c1ccc(-n2ncc3c2CCCC3NC(=O)CN2CCCC2=O)cc1 (stereo not given) | - | - | 13 | - | - | - | - | - | -
